The source of these data is ChEMBL document CHEMBL1153622, “Antiviral evaluation of N-amino-1,2,3-triazoles against Cantagalo virus replication in cell culture” (Eur J Med Chem, 2009).

The subject of series [1] is Cantagalo virus. Nature of the series: Antiviral activity against Cantagalo virus in african green monkey BSC40 cells assessed inhibition of viral plaque number at 50 uM after 48 hrs post infection. Format: functional. The conditions noted are these: BSC-40, 48 h.
Series [2] concerns Cantagalo virus. Nature of the series: Antiviral activity against Cantagalo virus in african green monkey BSC40 cells assessed inhibition of viral yield at 50 uM after 24 hrs post infection by plaque assay. The series is classed as functional. Particulars: BSC-40, 24 h.
Series [3] in a line: Cytotoxicity against african green monkey BSC40 cells assessed as cell viability at 50 uM for 24 hrs by neutral red assay. Format: cell-based, BSC-40. The conditions noted are these: chlorocebus aethiops, read-out: Activity. The method, boiled down:
(§1)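 Confluent BSC-40 cells exposed to compound for 24 h at 37 °C, 0.5% DMSO control. Neutral red (50 µg/mL) added for 3 h at 37 °C, then 50% methanol with 1% acetic acid for 20 min at room temperature. OD 490 nm read; uptake proportional to viable cells.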

The nature of series [4]: Cytotoxicity against african green monkey BSC40 cells assessed as change in cell morphology at 100 uM for 24 hrs by neutral red assay. Format: cell-based. Particulars: chlorocebus aethiops, bsc-40, 24 h.
A short description of series [5]: Cytotoxicity against african green monkey BSC40 cells assessed as reduction in cell viability at 100 uM for 24 hrs by neutral red assay. The series is classed as cell-based. The conditions noted are these: chlorocebus aethiops, bsc-40, 24 h. The method, boiled down: as §1
Series [6] has as its system Cantagalo virus. Nature of the series: Antiviral activity against Cantagalo virus in african green monkey BSC40 cells assessed inhibition of viral plaque formation at 100 uM after 48 hrs post infection. Format: functional. The conditions noted are these: BSC-40, 48 h.
The subject of series [7] is Cantagalo virus. Nature of the series: Antiviral activity against Cantagalo virus in african green monkey BSC40 cells assessed inhibition of viral yield at 100 uM after 24 hrs post infection by plaque assay. The series is classed as functional, BSC-40. Set-up: scale not given: the % may be the effect or the level left.
Series [8] concerns Cantagalo virus. Nature of the series: Antiviral activity against Cantagalo virus replication in BSC-40 cells assessed as inhibition of viral protein accumulation at 50 uM after 24 hrs post infection by Western blot. The series is classed as functional, organism-based.
Series [9] has as its system Cantagalo virus. Nature of the series: Antiviral activity against Cantagalo virus in african green monkey BSC40 cells assessed as inhibition of viral protein accumulation at 100 uM after 24 hrs post infection by Western blot. Format: functional, BSC-40. The arrangement: scale not given: the % may be the effect or the level left.
A short description of series [10]: Cytotoxicity against african green monkey BSC40 cells assessed as non-viable cells at 100 uM for 24 hrs by neutral red assay. Format: cell-based. The conditions noted are these: chlorocebus aethiops, bsc-40, 24 h. Summed up:
as §1

The subject of series [11] is Cantagalo virus. Nature of the series: Antiviral activity against Cantagalo virus replication in african green monkey BSC40 cells assessed as inhibition of viral protein accumulation after 24 hrs post infection by Western blot. The series is classed as functional, organism-based. Particulars: BSC-40.
Series [12] is described as follows: Cytotoxicity against african green monkey BSC40 cells assessed as non-viable cells at 50 uM for 24 hrs by neutral red assay. The series is classed as cell-based. Particulars: chlorocebus aethiops, bsc-40, 24 h. The method, boiled down:
as §1

For the next series, the system named is Cowpox virus. Nature of the series: Antiviral activity against Cowpox virus. The series is classed as functional, organism-based.
A further series relates to Vaccinia virus. Nature of the series: Antiviral activity against Vaccinia virus. Particulars: Orthopoxvirus vaccinia. The series is classed as functional, organism-based.

pEC50: −log10 of the molar value. Activity calls are given as the source filed them. The calls are words filed in the database; no cut-off is given here.

`CCOC(=O)c1nnn(Nc2ccccc2)c1C`: the inhibition at 50 µM with Cantagalo virus [1] is 15.2%.
On to `CCOC(=O)c1nnn(Nc2cc(Cl)ccc2Cl)c1C`, for which the inhibition at 50 µM in the series on Cantagalo virus [2] stood at 67.5%; in the series with Cantagalo virus [1] it was 47.2%. Moreover, the viability at 24 h, 50 µM in series [3] turned out to be 60%.
For the molecule `Cc1c(C(=O)NN)nnn1Nc1ccc(Cl)cc1`, in the series with Cantagalo virus [1], the inhibition at 50 µM stood at 3.79%.
Still for that read-out and setting: the result for `Cc1c(C(=O)NN)nnn1Nc1ccccc1` reads 6.1%; that for `CCOC(=O)c1nnn(Nc2ccc(F)cc2)c1C`, 9.42%.
In the case of `CCOC(=O)c1nnn(Nc2ccc(Br)cc2)c1C`, the Activity entry is recorded as “Toxic” in [4] and 52.6% in series [5]. Besides, in the series on Cantagalo virus [6], the inhibition at 100 µM was found to be 84.6%. The molecule further came in with an inhibition at 50 µM in the series with Cantagalo virus [1] of 34.4%.
For the molecule `Cc1c(C(=O)NN)nnn1Nc1ccc(F)cc1`, the inhibition at 50 µM was 55.7% in the series with Cantagalo virus [2] and 48.3% in the series with Cantagalo virus [1]. Moreover, the Activity in the series on Cantagalo virus [7] was 80%; in the series on Cantagalo virus [9], 71.2%; in series [10], 30%; in the series on Cantagalo virus [11] it was “Dose-dependent effect”; in series [12], 10%. Besides, in the series with Cantagalo virus [8], the outcome was Active.
In the series with Cantagalo virus [1], `Cc1c(C(=O)NN)nnn1Nc1cc(Cl)ccc1Cl` gave an inhibition at 50 µM of 9.71%.
In the series with Cantagalo virus [1], `CCOC(=O)c1nnn(Nc2ccc(Cl)cc2)c1C` gave an inhibition at 50 µM of 11%.
As to `O=C(NN1C(=O)[C@@H]2[C@@H]3C=C[C@@H]([C@H]4C[C@@H]34)[C@@H]2C1=O)c1ccc(C(F)(F)F)cc1` [TECOVIRIMAT], the pEC50 in the series with Cowpox virus and in the series on Vaccinia virus was > 6.30 each time.
On to `Cc1c(C(=O)NN)nnn1Nc1ccc(Br)cc1`, for which the inhibition at 50 µM in the series with Cantagalo virus [1] amounted to 8.4%.
Take `Nc1ccn(C[C@@H](CO)OCP(=O)(O)O)c(=O)n1` [CIDOFOVIR]: the pEC50 in the series with Vaccinia virus is 5.00.
